From ChEMBL document CHEMBL4024758, “Structure-Based Design and Discovery of New M2 Receptor Agonists” (J Med Chem, 2017)
Active and inactive are the calls of the source. No cut-off for these calls is given here.

Tests used:
[1] = molecular target: T1, Muscarinic acetylcholine receptor M1 (Homo sapiens, UniProt P11229); assay: Displacement of [3H]N-methyl-scopolamine bromide from human recombinant muscarinic M1 receptor expressed in HEK293T cell membranes after 1 hr by liquid scintillation counting method; type: cell-based, HEK-293T
T1 sequence (P11229 whole entry): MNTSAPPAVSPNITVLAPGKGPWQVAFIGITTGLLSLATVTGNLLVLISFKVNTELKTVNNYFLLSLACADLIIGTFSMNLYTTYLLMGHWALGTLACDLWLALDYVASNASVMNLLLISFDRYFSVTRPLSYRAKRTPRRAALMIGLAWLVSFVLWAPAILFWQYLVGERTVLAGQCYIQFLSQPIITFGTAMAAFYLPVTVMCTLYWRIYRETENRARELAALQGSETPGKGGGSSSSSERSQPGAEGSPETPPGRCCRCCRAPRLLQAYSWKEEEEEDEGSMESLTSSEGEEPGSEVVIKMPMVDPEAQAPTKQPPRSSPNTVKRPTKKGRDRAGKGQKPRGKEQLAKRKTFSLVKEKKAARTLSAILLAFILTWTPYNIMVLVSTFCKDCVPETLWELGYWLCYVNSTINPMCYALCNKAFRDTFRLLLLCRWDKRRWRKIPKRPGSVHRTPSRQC

[2] = molecular target: T2, Muscarinic acetylcholine receptor M3 (Homo sapiens, UniProt P20309); assay: Displacement of [3H]N-methyl-scopolamine bromide from human recombinant muscarinic M3 receptor expressed in HEK293T cell membranes after 1 hr by liquid scintillation counting method; type: cell-based, HEK-293T
Target sequence in this assay (P20309 whole entry): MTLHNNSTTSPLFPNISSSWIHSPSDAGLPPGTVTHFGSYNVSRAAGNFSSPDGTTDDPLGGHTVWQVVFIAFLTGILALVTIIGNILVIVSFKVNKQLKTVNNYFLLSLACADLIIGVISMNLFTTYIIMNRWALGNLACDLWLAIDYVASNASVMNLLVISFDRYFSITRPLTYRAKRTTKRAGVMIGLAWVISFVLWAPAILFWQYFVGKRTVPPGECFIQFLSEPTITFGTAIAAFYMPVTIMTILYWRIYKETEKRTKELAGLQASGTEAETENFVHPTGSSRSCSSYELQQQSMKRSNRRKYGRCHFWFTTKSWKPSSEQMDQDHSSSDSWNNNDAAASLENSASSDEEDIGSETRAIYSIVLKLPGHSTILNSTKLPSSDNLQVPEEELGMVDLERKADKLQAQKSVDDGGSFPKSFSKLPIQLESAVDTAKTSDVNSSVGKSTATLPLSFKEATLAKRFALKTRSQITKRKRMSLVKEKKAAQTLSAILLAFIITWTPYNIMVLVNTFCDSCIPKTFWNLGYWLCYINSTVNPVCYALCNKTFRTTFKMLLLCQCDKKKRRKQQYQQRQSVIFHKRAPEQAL

[3] = molecular target: T3, Muscarinic acetylcholine receptor M2 (Homo sapiens) (UniProt P08172); conditions: 10 uM
T3 sequence (whole entry): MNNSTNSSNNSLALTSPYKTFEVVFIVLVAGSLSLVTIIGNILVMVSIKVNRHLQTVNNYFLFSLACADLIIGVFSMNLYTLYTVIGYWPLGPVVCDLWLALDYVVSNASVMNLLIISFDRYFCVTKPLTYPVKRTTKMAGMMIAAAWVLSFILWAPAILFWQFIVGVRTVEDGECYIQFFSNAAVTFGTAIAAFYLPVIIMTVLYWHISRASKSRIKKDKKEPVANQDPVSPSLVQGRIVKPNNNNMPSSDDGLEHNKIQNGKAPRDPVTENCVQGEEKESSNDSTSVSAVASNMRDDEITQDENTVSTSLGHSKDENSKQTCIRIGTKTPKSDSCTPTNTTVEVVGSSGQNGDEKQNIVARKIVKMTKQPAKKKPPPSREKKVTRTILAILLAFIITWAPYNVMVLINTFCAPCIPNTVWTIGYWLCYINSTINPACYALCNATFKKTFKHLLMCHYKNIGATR

[4] = molecular target: T4, Muscarinic acetylcholine receptor M2 (Homo sapiens, UniProt P08172); assay: Displacement of [3H]N-methyl-scopolamine bromide from human recombinant muscarinic M2 receptor expressed in HEK293T cell membranes after 1 hr by liquid scintillation counting method; set-up: species or system HEK-293T
T4 sequence (P08172 whole entry): T3 sequence (whole entry)

[5] = molecular target: T3, Muscarinic acetylcholine receptor M2 (Homo sapiens); assay: Agonist activity at recombinant human muscarinic M2 receptor expressed in HEK293 cells co-expressing beta-arrestin assessed as increase in beta-arrestin recruitment after 24 hrs by Bright-Glo luminescence assay relative to ACh; type: cell-based
In short: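 HEK293 cells stably expressing tTA-dependent luciferase and β-arrestin-TEV protease were transiently transfected with M2-TEV-tTA. Next day, cells were plated at 15000/well in DMEM with 1% FBS. After ≥6 h, compound (0–100 μM, in HBSS-HEPES pH 7.4) was added. The following day, luminescence was read with Bright-Glo. Results are from 4–5 experiments in triplicate.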

[6] = molecular target: Neuronal acetylcholine receptor; alpha4/beta2 (Homo sapiens, UniProt P17787+P43681); assay: Displacement of [3H]cytisine from alpha4beta2 nAChR expressed in human recombinant SH-SY5Y cell membranes after 120 mins
[7] = molecular target: T2, Muscarinic acetylcholine receptor M3; assay: Displacement of [3H]N-methyl-scopolamine from human recombinant muscarinic M3 receptor expressed in CHO-FlpIn cells after 6 hrs by liquid scintillation counting method; type: cell-based; conditions: read-out: Ki(app)
Target sequence in this assay (P20309 whole entry): as the sequence (P20309 whole entry) above

[8] = molecular target: T4, Muscarinic acetylcholine receptor M2; assay: Agonist activity at recombinant human muscarinic M2 receptor expressed in HEK293 cells co-expressing beta-arrestin assessed as increase in beta-arrestin recruitment after 24 hrs by Bright-Glo luminescence assay; type: cell-based
In short: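 HEK293 cells stably expressing tTA-dependent luciferase and β-arrestin-TEV protease, transiently transfected with M2-TEV-tTA; next day plated 15000 cells/well in DMEM 1% FBS on poly-D-lysine; after ≥6 h, compounds 0–100 μM in HBSS-HEPES; following day Bright-Glo added, luminescence after 20 min; 4–5 experiments in triplicate.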

[9] = molecular target: T4, Muscarinic acetylcholine receptor M2; assay: Agonist activity at recombinant human muscarinic M2 receptor expressed in CHO cells assessed as upregulation in ERK1/2 phosphorylation after 5 mins by alphascreen assay; type: cell-based
[10] = molecular target: T4, Muscarinic acetylcholine receptor M2; assay: Agonist activity at recombinant human muscarinic M2 receptor expressed in HEK293 cells assessed as inhibition of forskolin-mediated cAMP accumulation after 10 mins by FRET assay; type: functional, cell-based
[11] = molecular target: T4, Muscarinic acetylcholine receptor M2; assay: Displacement of [3H]N-methyl-scopolamine from human recombinant muscarinic M2 receptor expressed in CHO-FlpIn cells after 6 hrs by liquid scintillation counting method; type: cell-based; conditions: read-out: Ki(app)
[12] = molecular target: T2, Muscarinic acetylcholine receptor M3
Target sequence in this assay (P20309 whole entry): as the sequence (P20309 whole entry) above

[13] = molecular target: T3, Muscarinic acetylcholine receptor M2 (Homo sapiens); assay: Agonist activity at Gi/o coupled recombinant human M2 mAChR expressed in CHO-FlpIn cells assessed as IP-one accumulation after 40 mins by HTRF assay; type: cell-based
In short: (§1)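 Stably transfected CHO-FlpIn whole cells, 20000/well, grown overnight at 37 °C with 5% CO2. Cells were washed with PBS, then held 60 min at 37 °C in HEPES stimulation buffer with 50 mM LiCl, pH 7.4. ACh or test ligand was added and incubated 40 min.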

[14] = molecular target: T3, Muscarinic acetylcholine receptor M2 (Homo sapiens); assay: Agonist activity at human recombinant muscarinic M2 receptor co-expressed with Galphaqi5-HA in African green monkey COS7 cells assessed as IP accumulation after 2 hrs in presence of myo-[3H]inositol by liquid scintillation counting method relative to carbachol; type: functional
[15] = molecular target: T2, Muscarinic acetylcholine receptor M3; assay: Agonist activity at Gq/11 coupled recombinant human M3 mAChR expressed in CHO-FlpIn cells assessed as IP-one accumulation at 100 uM after 40 mins by HTRF assay relative to ACh; type: cell-based
Target sequence in this assay (P20309 whole entry, looked up): as the sequence (P20309 whole entry) above

[16] = molecular target: T1, Muscarinic acetylcholine receptor M1; assay: Agonist activity at Gq/11 coupled recombinant human muscarinic M1 AChR expressed in CHO-FlpIn cells assessed as IP-one accumulation after 40 mins by HTRF assay; type: cell-based
[17] = molecular target: T3, Muscarinic acetylcholine receptor M2 (Homo sapiens); assay: Agonist activity at recombinant human muscarinic M2 receptor expressed in CHO cells assessed as upregulation in ERK1/2 phosphorylation after 5 mins by alphascreen assay relative to ACh; type: cell-based
[18] = molecular target: T5, Muscarinic acetylcholine receptor M1 (Homo sapiens) (UniProt P11229); assay: Agonist activity at Gq/11 coupled recombinant human M1 mAChR expressed in CHO-FlpIn cells assessed as IP-one accumulation after 40 mins by HTRF assay relative to ACh; type: cell-based; in short: as §1
T5 sequence (whole entry): T1 sequence (P11229 whole entry)

[19] = molecular target: T2, Muscarinic acetylcholine receptor M3; remark: listed apart in the source
Target sequence in this assay (P20309 whole entry, looked up): as the sequence (P20309 whole entry) above

[20] = molecular target: T1, Muscarinic acetylcholine receptor M1; assay: Displacement of [3H]N-methyl-scopolamine from human recombinant muscarinic M1 receptor expressed in CHO-FlpIn cells after 6 hrs by liquid scintillation counting method; type: cell-based; conditions: read-out: Ki(app)
[21] = molecular target: T3, Muscarinic acetylcholine receptor M2 (Homo sapiens); assay: Agonist activity at Gi/o protein-coupled recombinant human muscarinic M2 receptor expressed in CHO-FlpIn cells preincubated for 60 mins followed by [35S]GTPgammaS addition after 30 mins by liquid scintillation counting method relative to ACh; type: functional, cell-based
In short: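 Membranes (15 μg) came from CHO cells stably expressing M2R. They were equilibrated 60 min at 30 °C in buffer containing GDP plus ACh or compound. [35S]GTPγS (1 nM) was then added for 30 min at 30 °C. Samples were filtered on GF/B filters, washed with ice-cold 0.9% NaCl and counted by scintillation.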

[22] = molecular target: T4, Muscarinic acetylcholine receptor M2; assay: Agonist activity at Gi/o protein-coupled recombinant human muscarinic M2 receptor expressed in CHO-FlpIn cells preincubated for 60 mins followed by [35S]GTPgammaS addition measured after 30 mins by liquid scintillation counting method; type: functional, cell-based
[23] = molecular target: T3, Muscarinic acetylcholine receptor M2 (Homo sapiens); assay: Agonist activity at recombinant human muscarinic M2 receptor expressed in HEK293 cells assessed as inhibition of forskolin-mediated cAMP accumulation after 10 mins by FRET assay relative to ACh; type: functional, cell-based
In short: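 HEK293 cells stably expressed the Epac FRET cAMP sensor and M2AChR-tetO, induced with 2 μg/mL doxycycline and 1 mM sodium butyrate for 40 h. Basal CFP/YFP was read after 20 min at 37 °C. […] Basal was subtracted; results are from 4–5 experiments in duplicate.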

[24] = molecular target: T4, Muscarinic acetylcholine receptor M2; assay: Agonist activity at human recombinant muscarinic M2 receptor co-expressed with Galphaqi5-HA in African green monkey COS7 cells assessed as IP accumulation after 2 hrs in presence of myo-[3H]inositol by liquid scintillation counting method; type: functional
[25] = molecular target: T5, Muscarinic acetylcholine receptor M1 (Homo sapiens); assay: Agonist activity at recombinant human muscarinic M1 receptor expressed in CHO cells assessed as upregulation in ERK1/2 phosphorylation after 5 mins by alphascreen assay relative to ACh; type: cell-based
[26] = molecular target: T1, Muscarinic acetylcholine receptor M1; assay: Agonist activity at recombinant human muscarinic M1 receptor expressed in CHO cells assessed as upregulation in ERK1/2 phosphorylation after 5 mins by alphascreen assay; type: cell-based

Neuronal acetylcholine receptor; alpha4/beta2, sequence (P17787 whole entry): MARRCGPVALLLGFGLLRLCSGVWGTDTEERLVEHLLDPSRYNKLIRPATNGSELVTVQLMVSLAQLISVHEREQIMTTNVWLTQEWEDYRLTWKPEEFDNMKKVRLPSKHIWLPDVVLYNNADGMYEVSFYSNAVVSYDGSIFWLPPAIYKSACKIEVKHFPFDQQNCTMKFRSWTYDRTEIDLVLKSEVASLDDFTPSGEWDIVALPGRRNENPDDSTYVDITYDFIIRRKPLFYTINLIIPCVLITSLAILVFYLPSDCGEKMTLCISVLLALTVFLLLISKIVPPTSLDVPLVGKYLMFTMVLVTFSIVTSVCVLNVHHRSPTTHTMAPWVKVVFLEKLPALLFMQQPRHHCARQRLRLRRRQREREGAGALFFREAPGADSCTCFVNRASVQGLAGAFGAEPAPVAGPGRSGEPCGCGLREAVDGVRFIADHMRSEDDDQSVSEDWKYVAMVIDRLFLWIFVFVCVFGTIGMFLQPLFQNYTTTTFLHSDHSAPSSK
Neuronal acetylcholine receptor; alpha4/beta2, sequence (P43681 whole entry): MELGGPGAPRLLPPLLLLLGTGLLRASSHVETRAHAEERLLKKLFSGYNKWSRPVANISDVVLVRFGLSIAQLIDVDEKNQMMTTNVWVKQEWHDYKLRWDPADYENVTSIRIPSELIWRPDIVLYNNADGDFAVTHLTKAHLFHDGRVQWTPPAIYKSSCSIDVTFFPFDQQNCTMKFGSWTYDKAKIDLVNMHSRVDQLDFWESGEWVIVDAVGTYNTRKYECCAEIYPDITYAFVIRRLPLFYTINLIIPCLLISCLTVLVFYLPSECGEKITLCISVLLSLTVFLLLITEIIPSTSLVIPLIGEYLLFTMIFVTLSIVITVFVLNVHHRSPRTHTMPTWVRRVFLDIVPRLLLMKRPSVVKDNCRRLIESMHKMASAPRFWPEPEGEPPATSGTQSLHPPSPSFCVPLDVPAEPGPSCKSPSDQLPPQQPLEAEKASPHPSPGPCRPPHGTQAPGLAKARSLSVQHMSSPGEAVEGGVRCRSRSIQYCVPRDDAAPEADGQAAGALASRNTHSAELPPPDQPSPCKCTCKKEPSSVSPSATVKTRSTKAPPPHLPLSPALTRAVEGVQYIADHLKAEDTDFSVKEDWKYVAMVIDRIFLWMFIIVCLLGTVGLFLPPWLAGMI

| Structure (SMILES) | Ki [1] [µM] | Ki [2] [µM] | Ki [4] [µM] | Emax [5] [%] | Ki [7] [µM] | EC50 [8] [µM] | EC50 [9] [µM] | EC50 [10] [µM] | Ki [11] [µM] | EC50 [12] [µM] | Activity [13] | Emax [14] [%] | Emax [15] [%] | EC50 [16] [µM] | Emax [17] [%] | Emax [18] [%] | Ki [20] [µM] | Emax [21] [%] | EC50 [22] [µM] | Emax [23] [%] | also measured |
| --- | --- | --- | --- | --- | --- | --- | --- | --- | --- | --- | --- | --- | --- | --- | --- | --- | --- | --- | --- | --- | --- |
| COc1cccc(CCC[N+](C)(C)C)c1 | 0.33 | 0.62 | 0.63 |  |  |  |  |  |  |  |  |  |  |  |  |  |  |  |  |  | Emax [3]: < 10% |
| C[N+](C)(C)CCc1ccc2c(c1)OCC2 | 6.4 | 6.3 | 13 | 118 | 7.8 | 17 | 0.24 | 11 | 2 | 3.7 | inactive | 62 | 17 | 4.8 | 100 | 8 | 6.8 | 100 | 3.3 | 102 | Ki [6]: 9.7 µM; pEC50 [19]: 5.43 µM; EC50 [24]: 21 µM |
| COc1cccc(CC[N+](C)(C)C)c1 | 33 | > 50 | 14 | 133 | 81 | 14 | 0.83 | 6.3 | 9.1 | 10 | inactive | 75 | 43 | 9.1 | 92 | 48 | 52 | 100 | 7.8 | 108 | Emax [25]: 53%; EC50 [26]: 0.54 µM; EC50 [24]: 12 µM |
